What all share (assay type): functional
The test system of one test is Klebsiella pneumoniae. In words: Antibacterial activity against Klebsiella pneumoniae isolate by conventional agar dilution method. In outline: (§1)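 Inoculum: 3–5 colonies suspended to 0.5 McFarland, then diluted 1000-fold to 1.5 · 10⁵ CFU/mL. Compounds dissolved in DMSO, diluted with water to stock, then serially doubled in Mueller–Hinton broth to 1000, 512, 256, 128, 64, 32, 16, 8, 4 and 2 in a 12-well series. Equal volumes of dilution and bacterial suspension were combined. DMSO-only medium served as solvent control. Sulfamethoxazole was the reference.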

The next test concerns Pseudomonas aeruginosa. The test can be described thus: Antibacterial activity against Pseudomonas aeruginosa ATCC 27853 by conventional agar dilution method. In outline:
as §1

Test [1] deals with Staphylococcus aureus. The test can be described thus: Antibacterial activity against Staphylococcus aureus […] by conventional agar dilution method. The method in brief:
as §1

In another test the test system is Enterococcus faecium. In words: Antibacterial activity against Enterococcus faecium isolate by conventional agar dilution method. In outline: as §1
Test [2] relates to Staphylococcus aureus. In words: Antibacterial activity against Staphylococcus aureus isolate by conventional agar dilution method. In outline:
as §1

A further test concerns Escherichia coli. In words: Antibacterial activity against Escherichia coli isolate by conventional agar dilution method. In outline: as §1

In brackets after ≈: the same amount, converted by molar mass.

For the compound `O=C(NS(=O)(=O)c1ccccc1)c1ccccc1`, the minimal inhibitory concentration (MIC) against Klebsiella pneumoniae came out at 256 µg/mL (≈ 980 µM); in the test on Pseudomonas aeruginosa, 256 µg/mL (≈ 980 µM); in the test on Staphylococcus aureus [1], 256 µg/mL (≈ 980 µM); with Enterococcus faecium it was 256 µg/mL (≈ 980 µM); in the test with Staphylococcus aureus [2], 500 µg/mL (≈ 1910 µM); with Escherichia coli, 256 µg/mL (≈ 980 µM).
Regarding `Cc1ccc(S(=O)(=O)NC(=O)c2ccccc2)cc1`, the MIC in the test on Klebsiella pneumoniae is 256 µg/mL (≈ 930 µM); against Pseudomonas aeruginosa, 256 µg/mL (≈ 930 µM); in the test with Staphylococcus aureus [1] it was 256 µg/mL (≈ 930 µM); against Enterococcus faecium it was 128 µg/mL (≈ 465 µM); against Staphylococcus aureus [2] it was 256 µg/mL (≈ 930 µM); with Escherichia coli it was 64 µg/mL (≈ 232 µM).
For the compound `CCCCC(=O)NS(=O)(=O)c1ccccc1`, the minimal inhibitory concentration (MIC) with Klebsiella pneumoniae, with Pseudomonas aeruginosa, against Staphylococcus aureus [1], in the test on Enterococcus faecium, with Staphylococcus aureus [2] and in the test on Escherichia coli was greater than 1000 µg/mL each time.
As to `CCC(=O)NS(=O)(=O)c1ccc(C)cc1`, the minimum inhibitory concentration (MIC) in the test on Klebsiella pneumoniae came to 500 µg/mL (≈ 2200 µM); against Pseudomonas aeruginosa, 500 µg/mL (≈ 2200 µM); in the test with Staphylococcus aureus [1], 64 µg/mL (≈ 282 µM); against Enterococcus faecium it was 64 µg/mL (≈ 282 µM); against Staphylococcus aureus [2], 128 µg/mL (≈ 563 µM); against Escherichia coli, 128 µg/mL (≈ 563 µM).
On to `CS(=O)(=O)NC(=O)c1ccccc1`, for which the MIC was determined as 500 µg/mL (≈ 2510 µM) against Klebsiella pneumoniae; 500 µg/mL (≈ 2510 µM) in the test on Pseudomonas aeruginosa; 500 µg/mL (≈ 2510 µM) in the test on Staphylococcus aureus [1]; 256 µg/mL (≈ 1280 µM) against Enterococcus faecium; 256 µg/mL (≈ 1280 µM) against Staphylococcus aureus [2]; 256 µg/mL (≈ 1280 µM) in the test with Escherichia coli.
As to `CCCCC(=O)NS(=O)(=O)c1ccc(C)cc1`, the MIC against Klebsiella pneumoniae, in the test with Pseudomonas aeruginosa, in the test on Staphylococcus aureus [1], in the test on Enterococcus faecium, against Staphylococcus aureus [2] and in the test with Escherichia coli was greater than 1000 µg/mL throughout.
For `CC(=O)NS(=O)(=O)c1ccccc1`, the minimum inhibitory concentration (MIC) in the test on Klebsiella pneumoniae, in the test with Pseudomonas aeruginosa, against Staphylococcus aureus [1], against Enterococcus faecium, against Staphylococcus aureus [2] and with Escherichia coli was greater than 1000 µg/mL throughout.
With `CCC(=O)NS(=O)(=O)c1ccccc1`, the MIC was 256 µg/mL (≈ 1200 µM) against Klebsiella pneumoniae; 500 µg/mL (≈ 2340 µM) against Pseudomonas aeruginosa; 128 µg/mL (≈ 600 µM) in the test with Staphylococcus aureus [1]; 64 µg/mL (≈ 300 µM) with Enterococcus faecium; 256 µg/mL (≈ 1200 µM) in the test with Staphylococcus aureus [2]; 256 µg/mL (≈ 1200 µM) in the test on Escherichia coli.
Take `Cc1cc(NS(=O)(=O)c2ccc(N)cc2)no1` [SULFAMETHOXAZOLE]: the MIC turned out to be 8 µg/mL (≈ 31.6 µM) in the test with Klebsiella pneumoniae; 8 µg/mL (≈ 31.6 µM) with Pseudomonas aeruginosa; 2 µg/mL (≈ 7.9 µM) with Staphylococcus aureus [1]; 4 µg/mL (≈ 15.8 µM) with Enterococcus faecium; 4 µg/mL (≈ 15.8 µM) against Staphylococcus aureus [2]; 2 µg/mL (≈ 7.9 µM) with Escherichia coli.

For the origin of these results see ChEMBL document CHEMBL1150303, “Synthesis, in vitro antibacterial and carbonic anhydrase II inhibitory activities of N-acylsulfonamides using silica sulfuric acid as an efficient catalyst under both solvent-free and heterogeneous conditions” (2008).
